Test results: ChEMBL document CHEMBL5329162, “The sulfonadyns: a class of aryl sulfonamides inhibiting dynamin I GTPase and clathrin mediated endocytosis are anti-seizure in animal models” (RSC Med Chem, 2023)
Activity calls are given as the source filed them.

Columns and labels:
[1] = (§1) Inhibition of phosphotidylserine liposome-stimulated sheep brain Dynamin 1 GTPase activity using GTP as substrate by malachite green assay; assay type: tissue-based, Ovis aries
Method in brief: (§2)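 Native dynamin I from sheep brain (membrane extraction, GST-Amph2-SH3-sepharose affinity), stimulated by sonicated phosphatidylserine liposomes; GTP hydrolysis read as orthophosphate by malachite green. DMSO at most 3.3% final. […] 300 μM is the top concentration tested.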

Rattus norvegicus [2] = organism: Rattus norvegicus; test: Inhibition of synaptic vesicle endocytosis in Sprague-Dawley rat cerebrum synaptosomes assessed as reduction in depolarisation-stimulated FM4-64 uptake preincubated for 30 mins followed by FM4-64 addition for 2 mins and further depolarised for 2 mins by fluorescent imaging analysis; assay type: functional, Synaptosome; details: for inhibition: Synaptosome, time 34.0 min
Method in brief: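 Purified rat cerebrum synaptosomes (male, 6–8 weeks) attached to plates at 30 °C in Krebs buffer with 0.1 mM CaCl₂, pH 7.4. Compound or DMSO (1%) for 30 min, then 1 μM FM 4-64 for 2 min, then 80 mM KCl depolarisation for 2 min. Imaged ex 476–524/em 608–742 nm; intensity normalised to control uptake (1.0).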

[3] = Inhibition of clathrin-mediated endocytosis in serum-starved human U2OS cells assessed as reduction in Tfn-A594 uptake pretreated for 30 mins followed by Tfn-A594 addition and measured after 8 mins; assay type: cell-based
Method in brief: (§3)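 U2OS cells on fibronectin-coated plates, serum-starved 16 h, then compound (usually 6 concentrations, 1–300 μM) or vehicle for 30 min, then Tfn-A594 4 μg mL⁻¹ for 8 min at 37 °C. Surface Tfn acid-stripped (pH 2.8), PFA-fixed, DAPI-stained; automated imaging of integrated Tfn intensity per cell, as % of vehicle. DMSO at most 1%.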

Ovis aries [4] = organism: Ovis aries; test: Competitive inhibition of phosphotidylserine liposome-stimulated sheep brain Dynamin 1 GTPase activity using varying concentrations of Mg2+.GTP as substrate at 3 to 7 uM by Lineweaver-Burk plot analysis; assay type: tissue-based; details: dose 3-7 µM
[5] = Inhibition of clathrin-mediated endocytosis in human U2OS cells assessed as reduction in Tfn-A594 uptake pretreated for 30 mins; assay type: cell-based; method in brief: as §3
Ovis aries [6] = organism: Ovis aries; test: Inhibition of phosphotidylserine liposome-stimulated sheep brain Dynamin 1 GTPase activity using GTP as substrate at 300 uM by malachite green assay relative to control; assay type: tissue-based; method in brief: as §2
Ovis aries [7] = organism: Ovis aries; test: as §1; assay type: tissue-based; method in brief: as §2
Mus musculus [8] = test: Antiseizure activity against electrically stimulated seizure in C57BL/6 mouse model assessed as increase in current required to provoke seizures at 400 mg/kg, ip pretreated for 30 mins followed by electrical stimulation at 6 Hz; assay type: functional, organism-based
Method in brief: (§4)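 Mouse 6 Hz corneal stimulation (0.2 ms rectangular pulse, 3 s, varying current). Given ip 30 min before stimulation; DMA 20%/Tween-80 5%/PEG300 75% vehicle for test doses (10, 30, 60 mg kg⁻¹), 0.9% saline for valproate (400 mg kg⁻¹). Seizure scored as stunned/fixed posture, rearing, forelimb clonus or twitching. EC50 current by up-and-down method, 2 mA steps; each mouse used once; Mann–Whitney U vs vehicle.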

Rattus norvegicus [9] = organism: Rattus norvegicus; test: Inhibition of exocytosis in Sprague-Dawley rat brain synaptosome assessed as effect on Ca2+ dependent glutamate release at 80 uM preincubated for 1 mins in presence of NADP followed by glutamate dehydrogenase addition and further stimulated with 4-aminopyridine for 4 mins by spectrofluorimeter; assay type: functional; details: time 5.0 min
Method in brief: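 Synaptosomes (0.6 mg in 2 ml) in Krebs-like buffer, pH 7.4, 37 °C, containing 1.2 mM CaCl₂ or calcium-free with 1 mM EGTA. Started with 1 mM NADP; glutamate dehydrogenase 50 U added after 1 min; 4-aminopyridine stimulation after 4 min. Released glutamate followed as NADPH fluorescence (ex 340/em 460 nm).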

Mus musculus [10] = test: Antiseizure activity against electrically stimulated seizure in C57BL/6 mouse model assessed as increase in seizures threshold at 10 mg/kg, ip pretreated for 30 mins followed by electrical stimulation at 6 Hz; assay type: functional, organism-based; method in brief: as §4
Mus musculus [11] = test: Antiseizure activity against electrically stimulated seizure in C57BL/6 mouse model assessed as increase in seizures threshold at 30 to 60 mg/kg, ip pretreated for 30 mins followed by electrical stimulation at 6 Hz; assay type: functional, organism-based; details: dose 30-60 mg/kg; method in brief: as §4

Row | Compound | IC50 [1] [µM] | also measured
1 | O=S(=O)(NCCCCCCNC/C=C/c1ccc(Br)cc1)c1cccc2cnccc12 | 3.7 | IC50 (Rattus norvegicus [2]): 265 µM; IC50 [3]: 15.9 µM; inhibition (Ovis aries [4]): Active
2 | O=C(N/N=C/c1cc(O)c(O)cc1O)c1cc2ccccc2cc1O | – | IC50 [5]: 5.7 µM
3 | O=C(/C=C/c1ccc(Br)cc1)NCCNS(=O)(=O)c1cccc2cnccc12 | > 300 | inhibition (Ovis aries [6]): < 50%
4 | NCCNS(=O)(=O)c1cccc2cnccc12 | – | inhibition (Ovis aries [7]): inactive
5 | O=S(=O)(NCCNC/C=C/c1ccc(Br)cc1)c1cccc2cccnc12 | 9.5 | –
6 | CCCC(CCC)C(=O)O | – | Activity (Mus musculus [8]): Active
7 | CN(C/C=C/c1ccc(Br)cc1)CCN(C)S(=O)(=O)c1cccc2ccccc12 | 8.7 | –
8 | O=S(=O)(c1cccc2cnccc12)N1CCN(C/C=C/c2ccc(Br)cc2)CC1 | 58.2 | –
9 | CN(C/C=C/c1ccc(Br)cc1)CCNS(=O)(=O)c1cccc2ccccc12 | 10.5 | –
10 | O=S(=O)(NCCCNC/C=C/c1ccc(Br)cc1)c1cccc2ccccc12 | 3.5 | IC50 (Rattus norvegicus [2]): 12.3 µM; IC50 [3]: 27.3 µM; inhibition (Rattus norvegicus [9]): inactive; Activity (Mus musculus [10]): inactive; Activity (Mus musculus [11]): Active; inhibition (Ovis aries [4]): Active
11 | O=S(=O)(NCCNC/C=C/c1ccc(Br)cc1)c1ccc2ccccc2c1 | 3.6 | inhibition (Rattus norvegicus [2]): inactive; IC50 [3]: 9.3 µM
12 | CN(C)c1cccc2c(S(=O)(=O)NCCCCCN)cccc12 | 45.1 | IC50 (Rattus norvegicus [2]): > 300 µM; IC50 [3]: 205 µM
13 | O=S(=O)(NCCCCNC/C=C/c1ccc(Br)cc1)c1cccc2ccccc12 | 3 | inhibition (Rattus norvegicus [2]): inactive; IC50 [3]: 11.3 µM
14 | O=S(=O)(NCCCCCCNC/C=C/c1ccc(Br)cc1)c1cccc2ccccc12 | 5.2 | inhibition (Rattus norvegicus [2]): inactive; IC50 [3]: 27.1 µM
15 | CN(C)c1cccc2c(S(=O)(=O)NCCNC/C=C/c3ccc(Br)cc3)cccc12 | 3.9 | IC50 (Rattus norvegicus [2]): 127 µM; IC50 [3]: 29 µM

Now from value to molecule, other results behind:

Row | IC50 [1] [µM] | Compound | also measured
16 | 19.9 | CN(C)c1ccc(/C=C/CNCCNS(=O)(=O)c2cccc3cnccc23)cc1 | –
17 | 38.2 | O=S(=O)(NCCNC/C=C/c1ccccc1)c1cccc2cnccc12 | –
18 | 7.1 | O=S(=O)(NCCCNC/C=C/c1ccc(Br)cc1)c1cccc2cnccc12 | –
19 | 22.4 | Cc1ccc(/C=C/CNCCNS(=O)(=O)c2cccc3cnccc23)cc1 | –
20 | 9.2 | O=S(=O)(NCCNC/C=C/c1ccc(Cl)cc1)c1cccc2cnccc12 | –
21 | 6.6 | CC(C)(C)c1ccc(/C=C/CNCCNS(=O)(=O)c2cccc3cnccc23)cc1 | –
22 | 30.1 | O=S(=O)(NCCNCCCc1ccccc1)c1cccc2cnccc12 | –
23 | 4.4 | O=S(=O)(NCCNC/C=C/c1ccc(Br)cc1)c1cccc2ccccc12 | inhibition (Rattus norvegicus [2]): inactive; IC50 [3]: 12.4 µM
24 | 12.4 | O=S(=O)(NCCNC/C=C/c1ccc(C(F)(F)F)cc1)c1cccc2cnccc12 | –
25 | 7 | O=S(=O)(NCCNC/C=C/c1ccc(Br)cc1)c1cccc2cnccc12 | –
26 | 96.8 | O=S(=O)(NCCNCCc1ccccc1)c1cccc2cnccc12 | –
27 | 8.1 | O=S(=O)(NCCCCNC/C=C/c1ccc(Br)cc1)c1cccc2cnccc12 | –
28 | 20.3 | O=S(=O)(NCCNC/C=C/c1ccc(F)cc1)c1cccc2cnccc12 | –
